ChEMBL document CHEMBL4814064, “Azetidinimines as a novel series of non-covalent broad-spectrum inhibitors of β-lactamases with submicromolar activities against carbapenemases KPC-2 (class A), NDM-1 (class B) and OXA-48 (class D)” (Eur J Med Chem, 2021)

Experiments:
[1] = Inhibition of NDM-1 (unknown origin) expressed in Escherichia coli BL21 (DE3) incubated for 3 mins by spectrophotometric analysis; design: species or system Bacteria
Procedure, shortened: (§1)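 NDM-1 (1 nM, His-tagged, expressed in E. coli BL21(DE3) with 1 mM IPTG for 3 h at 37 °C, purified, kept with 50 µM ZnSO4). Run in 100 mM phosphate pH 7 with 50 µM ZnSO4, 3 min enzyme–inhibitor preincubation, then 100 µM imipenem. Initial rates at 297 nm over 600 s, 25 °C. Triplicate seven-point IC50 converted to Ki (Cheng–Prusoff); percent inhibition at 10 µM.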

[2] = tested on: Bacteria; assay: Inhibition of NDM-1 (unknown origin) expressed in Escherichia coli BL21 (DE3) at 10 uM incubated for 3 mins by spectrophotometric analysis relative to control; procedure, shortened: as §1
[3] = biological target: Class A carbapenemase KPC-2 (Escherichia coli, UniProt A8DS27); assay: Inhibition of KPC-2 (unknown origin) expressed in Escherichia coli BL21 (DE3) incubated for 3 mins by spectrophotometric analysis
Procedure, shortened: (§2)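 Preincubated 3 min with inhibitor in 100 mM phosphate pH 7. Imipenem 100 µM; hydrolysis followed at 297 nm for 600 s at 25 °C. IC50 from seven concentrations in triplicate; Ki by Cheng–Prusoff. Percent inhibition read at 10 µM.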

[4] = tested on: Bacteria; assay: Inhibition of OXA-48 (unknown origin) expressed in Escherichia coli BL21 (DE3) at 10 uM incubated for 3 mins by spectrophotometric analysis relative to control
Procedure, shortened: (§3)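 OXA-48 at 5.8 nM (His-tagged, expressed in BL21(DE3), purified in K2SO4 buffers) in 100 mM phosphate pH 7 plus 50 mM NaHCO3. Inhibitor preincubated 3 min; substrate 100 µM imipenem; initial velocities at 297 nm, 600 s, 25 °C. Seven inhibitor concentrations in triplicate give IC50, converted to Ki by Cheng–Prusoff; percent inhibition at 10 µM.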

[5] = biological target: Class A carbapenemase KPC-2 (Escherichia coli) (UniProt A8DS27); assay: Inhibition of KPC-2 (unknown origin) expressed in Escherichia coli BL21 (DE3) at 10 uM incubated for 3 mins by spectrophotometric analysis relative to control; procedure, shortened: as §2
[6] = Inhibition of OXA-48 (unknown origin) expressed in Escherichia coli BL21 (DE3) incubated for 3 mins by spectrophotometric analysis; design: species or system Bacteria; procedure, shortened: as §3

SMILES | IC50 [1] | inhibition [2] | Ki ([1]; read-out: Ki) | Ki ([3]; read-out: Ki) | inhibition [4] | inhibition [5] | Ki [6] | Ki [3] | Ki [1]
COc1ccc(N2/C(=N/c3ccccc3)C[C@@H]2c2ccccc2)cc1 | < 5 µM | 95% | – | – | – | – | – | – | –
COc1ccc(N2/C(=N/c3ccccc3)C[C@H]2c2ccccc2)cc1 | < 5 µM | 95% | – | – | – | – | – | – | –
COc1ccc(N2/C(=N/c3ccc(Cl)cc3)CC2c2ccc(Cl)cc2)cc1 (racemic) | – | > 50% | 0.24 µM | 1.93 µM | 27% | > 50% | – | – | –
COc1cccc(N2/C(=N/c3ccccc3)CC2c2ccccc2)c1 (racemic) | – | > 50% | 0.65 µM | 3.6 µM | 28% | > 50% | – | – | –
Ic1ccc(N2/C(=N/c3ccccc3)CC2c2ccccc2)cc1 (racemic) | – | > 50% | 1.9 µM | – | – | – | – | – | –
c1ccc(/N=C2\CC(c3ccccc3)N2c2ccc3c(c2)OCCO3)cc1 (racemic) | – | > 50% | 0.73 µM | 3.6 µM | 37% | > 50% | – | – | –
c1ccc(/N=C2\CC(c3ccccc3)N2c2ccc3c(c2)OCO3)cc1 (racemic) | – | > 50% | 2.39 µM | – | – | – | Not Active | Not Active | –
COc1ccc(/N=C2\CC(c3ccc(Cl)cc3)N2c2ccc(OC)cc2)cc1 (racemic) | – | > 50% | 0.86 µM | – | 31% | – | – | Not Active | –
COc1cc(N2/C(=N/c3ccccc3)CC2c2ccccc2)cc(OC)c1OC (racemic) | – | – | – | – | – | – | Not Active | Not Active | Not Active
COc1ccc(N2/C(=N/c3ccccc3)CC2c2ccc(F)cc2)cc1 (racemic) | – | – | – | – | – | – | – | Not Active | Not Active
Oc1ccc(N2/C(=N/c3ccccc3)CC2c2ccccc2)cc1 (racemic) | – | > 50% | 0.36 µM | – | 26% | 45% | – | – | –
CCOc1ccc(N2/C(=N/c3ccc(Cl)cc3)CC2c2ccc3ccccc3c2)cc1 (racemic) | – | > 50% | 0.27 µM | 1.96 µM | 30% | > 50% | – | – | –
CCOc1ccc(N2/C(=N/c3ccccc3)CC2c2ccccc2)cc1 (racemic) | – | > 50% | 1 µM | 1.4 µM | 45% | > 50% | – | – | –
CCOc1ccc(N2/C(=N/c3ccccc3)CC2c2ccc3ccccc3c2)cc1 (racemic) | – | > 50% | 2.4 µM | – | – | – | – | – | –
COc1ccc(N2/C(=N/c3ccc(C(F)(F)F)cc3)CC2c2ccc(Cl)cc2)cc1 (racemic) | – | > 50% | 0.32 µM | 2.36 µM | 32% | > 50% | – | – | –
c1ccc(COc2ccc(N3/C(=N/c4ccccc4)CC3c3ccccc3)cc2)cc1 (racemic) | – | > 50% | 0.2 µM | 1.15 µM | 31% | > 50% | – | – | –
COc1ccc(N2/C(=N/c3ccccc3)CC2c2cc(Cl)cc(Cl)c2)cc1 (racemic) | – | > 50% | 1 µM | 1.4 µM | 20% | > 50% | – | – | –
COc1ccc(N2/C(=N/c3ccccc3)CC2c2cccnc2)cc1 (racemic) | – | – | – | – | – | – | Not Active | Not Active | Not Active
COc1ccc(N2/C(=N/c3ccc(Br)cc3)CC2c2ccc(Cl)cc2Cl)cc1 (racemic) | – | > 50% | 0.58 µM | – | 46% | 30% | – | – | –
COc1ccc(N2/C(=N/c3ccccc3)CC2c2ccccc2)cc1OC (racemic) | – | > 50% | 2.4 µM | – | – | – | Not Active | Not Active | –
COc1ccc(N2/C(=N/c3ccc(Cl)cc3)CC2c2ccc3ccccc3c2)cc1 (racemic) | – | > 50% | 0.73 µM | 3.94 µM | 18% | > 50% | – | – | –
COc1ccc(N2/C(=N/c3ccccc3)CC2c2ccc(I)cc2)cc1 (racemic) | – | > 50% | 0.49 µM | 0.73 µM | 33% | > 50% | – | – | –
